# Shown are actives, neighbours in structure and some others; about 0.55% of the full set was active somewhere.
# Rad51 HR inh: human RAD51 strand exchange inhibitors, primary screen, biochemical, fluorescence; hRad51 DNA strand exchange, fluorescence dequenching; 0.085% of 200,000 active; AID 1385, 2008; DNA repair protein RAD51 homolog 1 (Homo sapiens), Q06609; inhibition, % at 10 µM;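 active means inhibition above 40% at the single screening dose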;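 further: 0% = DMSO control wells and 100% = blanks with heterologous ssDNA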
#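 System: human Rad51 nucleoprotein filaments preassembled on unlabelled ssDNA. Reagent: labelled 47-mer dsDNA for strand exchange. Schedule: 30-min compound preincubation and 15-min exchange, both room temperature. Measured by: FRET fluorescence dequenching, excitation 485 nm, emission 520 nm. Read-out: Fluorescence-based percent inhibition, control- and blank-normalised. Benchmarks: plate controls and plate blanks.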
# p97 ATPase inh: inhibitors of human p97 ATPase, primary screen, biochemical | recombinant p97 ATPase, Kinase-Glo ATP luminescence, 3 h | 0.42% of 220,000 active | AID 1481, 2009 | inhibition, % at 8 µM; in the data active means inhibition above about 15%;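 further: 0% = DMSO vehicle and 100% = wells lacking enzyme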
# HSV replic up: enhancers of HSV replication in host cells, fold increase, host cell viability | HSV replication augmentation in cells | maximum fold increase | 0.005% of 220,000 active | AID 1956, 2009; in the data active means maximum fold increase above about 1.5; inconclusive means no clear call, values can overlap the other calls; tested in PC3 cells
# ABCG2 block: ABCG2 efflux pump inhibitors, primary screen, multiplex with ABCB1, IgMXP3 cells, flow cytometry. Broad substrate specificity ATP-binding cassette transporter ABCG2 (Homo sapiens), Q9UNQ0. AID 1325, 2008. inhibition, % at 6.6 µM. 0.1% of 190,000 active. JC-1 efflux;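 active means inhibition above 80%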;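 further: 0% = DMSO and 100% = nicardipine control wells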
#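 Measure – % inhibition of efflux relative to nicardipine and DMSO · Test system – ABCG2 IgMXP3 and barcoded ABCB1 CCRF-Adr cell mix · Control set – nicardipine as high control, DMSO as low control · Compound – one concentration, 6.6 µM final · Signal – flow cytometry of retained JC-1 fluorescence · Timing – 10 min exposure at 25 °C with rotation, no wash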
# ABCB6 inh 2: ABCB6 transporter inhibitors, primary screen, K562-ABCB6 cells, flow cytometry, MLPCN library; ATP-binding cassette sub-family B member 6 (Homo sapiens), Q9NP58; K562-ABCB6 porphyrin accumulation, 1 h; hits give low values; fluorescence ratio to DMSO, % at 10 µM; 0.19% of 360,000 active;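 active means fluorescence ratio to DMSO below 75%, the collection mean minus 3 SD; inconclusive means too few cells collected in the well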;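 further: signal is porphyrin accumulated inside mitochondria; 100% equals median channel fluorescence of DMSO control wells; lower ratio means ABCB6 inhibition with less porphyrin fluorescence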
# ABCB1 inh: ABCB1 efflux pump inhibitors, primary screen, cell-based, multiplex, flow cytometry, ABCG2 counter-screen; 0.067% of 190,000 active; inhibition, % at 6.6 µM; CCRF-Adr cells, JC-1 efflux; ATP-dependent translocase ABCB1 (Homo sapiens), P08183; in the data active means inhibition above about 40%;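 further: 0% = vehicle and 100% = reference inhibitor; higher value means more JC-1 retained so stronger ABCB1 efflux block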
# Target sequence (P08183 whole entry, looked up): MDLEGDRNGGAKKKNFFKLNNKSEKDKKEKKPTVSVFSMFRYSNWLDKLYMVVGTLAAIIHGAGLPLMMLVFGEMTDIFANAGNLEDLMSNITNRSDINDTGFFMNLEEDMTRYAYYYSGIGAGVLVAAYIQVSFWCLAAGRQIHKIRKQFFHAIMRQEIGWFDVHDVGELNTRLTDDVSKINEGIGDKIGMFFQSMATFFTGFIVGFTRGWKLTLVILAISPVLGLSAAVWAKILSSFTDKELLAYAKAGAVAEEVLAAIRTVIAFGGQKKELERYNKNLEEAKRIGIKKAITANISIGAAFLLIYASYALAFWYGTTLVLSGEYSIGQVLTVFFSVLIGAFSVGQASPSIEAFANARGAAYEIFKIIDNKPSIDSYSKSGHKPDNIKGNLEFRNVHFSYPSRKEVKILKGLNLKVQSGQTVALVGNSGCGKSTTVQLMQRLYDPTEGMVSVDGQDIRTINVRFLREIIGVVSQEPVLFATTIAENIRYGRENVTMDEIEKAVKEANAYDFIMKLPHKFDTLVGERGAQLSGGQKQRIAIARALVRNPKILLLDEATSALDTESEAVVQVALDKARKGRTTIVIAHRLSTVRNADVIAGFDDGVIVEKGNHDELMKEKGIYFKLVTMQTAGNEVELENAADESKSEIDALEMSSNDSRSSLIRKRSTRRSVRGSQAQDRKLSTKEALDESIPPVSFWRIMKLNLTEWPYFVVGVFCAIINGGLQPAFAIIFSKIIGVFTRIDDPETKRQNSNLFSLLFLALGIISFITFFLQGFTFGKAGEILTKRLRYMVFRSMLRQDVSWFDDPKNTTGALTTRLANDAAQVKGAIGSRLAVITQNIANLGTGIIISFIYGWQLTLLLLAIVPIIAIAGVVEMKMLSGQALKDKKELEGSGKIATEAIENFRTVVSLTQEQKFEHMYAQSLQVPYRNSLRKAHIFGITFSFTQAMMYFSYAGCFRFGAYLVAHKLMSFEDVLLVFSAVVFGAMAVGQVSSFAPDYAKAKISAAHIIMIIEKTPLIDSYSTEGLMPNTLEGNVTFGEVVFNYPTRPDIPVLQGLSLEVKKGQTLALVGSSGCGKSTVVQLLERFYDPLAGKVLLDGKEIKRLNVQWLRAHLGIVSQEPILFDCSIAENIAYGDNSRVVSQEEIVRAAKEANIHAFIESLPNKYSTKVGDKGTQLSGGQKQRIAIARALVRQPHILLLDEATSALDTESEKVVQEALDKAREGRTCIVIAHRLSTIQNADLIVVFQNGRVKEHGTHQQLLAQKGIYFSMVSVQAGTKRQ
# p97 confirm: p97 ATPase inhibitors, retest, confirmation, biochemical. shares compounds with p97 ATPase inh. recombinant p97 ATPase, Kinase-Glo ATP luminescence. inhibition, % at 8 µM. 44% of 760 active;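 active means percent inhibition of p97 ATPase above a set limit, the primary screen's mean plus 3 SD, cut at about 15% in these data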;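 further: 0% = DMSO wells and 100% = wells lacking p97 protein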
# * hit, by the source's call; i = inactive; ? = inconclusive; . = no result shown.
SMILES,Rad51 HR inh,p97 ATPase inh,HSV replic up,ABCG2 block,ABCB6 inh 2,ABCB1 inh,p97 confirm
O=c1cc2oc3cc(O)c(O)cc3c(-c3ccccc3O)c-2cc1O,-408,29*,?,.,122,.,36*
N=c1c(C(=O)NCc2ccccc2)cc2c(=O)n3ccccc3nc2n1Cc1ccco1,6,23*,i,3,100,1,13
CCc1nc2c(OCc3ccc4c(c3)OCO4)cccn2c1N(C=O)Cc1ccc(OC)cc1,.,.,.,.,98,.,.
Cc1ccc(C)c(S(=O)(=O)C(C#N)c2nc3ccccc3nc2N2CCCC2)c1 (centres undefined),-53,19*,i,-1,100,0,8
Cc1ccc(C(=O)N2CCCCC2)cc1NC1=C(Cl)C(=O)N(Cc2ccccc2)C1=O,.,.,.,.,92,.,.
CC(O)(c1cccc(F)c1)c1nc(/C=C/c2ccccc2)cs1 (centres undefined),.,.,.,.,99,.,.
O=C1NN(c2cccc(Br)c2)C(=O)/C1=C/c1cccs1,22,17*,i,.,92,.,23*
Oc1cccc(NC(=S)N=Nc2c(O)[nH]c3ccc(Br)cc23)c1,-8,25*,i,.,96,.,23*
CCn1c2ccccc2nc2cc3c(cc21)c(Cl)c(=O)c1ccccc13,.,.,.,.,102,.,.
CN(C)S(=O)(=O)c1cccc(NC(=S)Nc2cccc3cnccc23)c1,-11,28*,i,.,98,.,14
COc1ccc2[nH]cc(C(=O)CCl)c2c1,6,42*,i,.,97,.,46*
CC(=O)Nc1ccc2c(c1)OCCO2,6,63*,i,3,93,0,5
N#CC1=C2SCN(c3ccccc3)CN2C(=O)CC1c1c(Cl)cccc1Cl (centres undefined),0,17*,i,-1,97,0,4
Cc1cccc(NC(=O)c2ccco2)c1C,.,.,.,.,102,.,.
O=C(CSc1c2c(nc3ccccc13)CCCC2)NCc1ccco1,19,-3,i,0,97,1,.
COc1ccc(/C=N\NC(=O)c2cc(O)c(O)c(O)c2)cc1CN1CCN(c2ccc(F)cc2)CC1,4,17*,i,-15,102,-1,26*
O=C(N/N=C/c1c[nH]c2ccccc12)c1cc(-c2ccc(-c3ccccc3)cc2)n[nH]1,-5,17*,i,-2,99,-1,11
Cc1cc(NC(=O)CN2CC(C)OC(C)C2)n(-c2nc3ccccc3s2)n1 (centres undefined),-1,3,i,48,103,9,.
CC1=NN(c2ccc(Cl)cc2)C(=O)C1C(c1ccccc1O)c1c(C)[nH]n(-c2ccc(Cl)cc2)c1=O (centres undefined),.,32*,i,0,99,0,8
O=C1[C@H]2[C@@H](c3ccc(C(F)(F)F)cc3)N[C@]3(CCCN(Cc4ccco4)C3=O)[C@H]2C(=O)N1Cc1ccccc1,.,.,.,.,103,.,.
C#CCOCCOCCOCCNc1nc(N2CCN(C(=O)[C@H](Cc3ccc(O)cc3)n3cc([C@@H](N)CC(C)C)nn3)CC2)nc(N2CCN(C(=O)[C@H](Cc3ccc(O)cc3)n3cc([C@@H](N)CC(C)C)nn3)CC2)n1,.,18*,.,0,.,0,14
CCc1ccccc1NC(=O)c1cccc(NC(=O)/C=C/c2ccco2)c1,-1,1,i,-1,94,0,.
CC(C)(C)C(=O)Nc1sc(-c2ccccc2)cc1C(=O)O,.,18*,i,.,95,.,3
CC(C)(C)N1C(=O)Cc2c1nc(N)c1c(N)nc(N3CCCCC3CO)c(C#N)c21 (centres undefined),4,28*,i,0,85,0,36*
COc1ccc(NC(=O)C2Cc3c(-c4cccc(C(C)=O)c4)ccnc3O2)cc1OC (centres undefined),.,.,.,.,90,.,.

# Compound activity from PubChem BioAssay.
